In ChEMBL document CHEMBL1147769 (Bioorg Med Chem Lett, 2006):
pIC50: −log10 of the molar value. Starred links: 1 amine or outer side, 2 acyl side, 3 side chain; linkers in the order of their positions; H or OH if unused. Positions of bridges follow the written chain, without caps; N, C: chain ends. Non-standard residues stand in square brackets, D forms with d. Residues, ends and D or L forms follow the SMILES beside them. Chains are numbered I, II in the order given. NHNH = N(N[*:2])[*:1]

Assays:
Mu-type opioid receptor [1] = molecular target: Mu-type opioid receptor (Rattus norvegicus, UniProt P33535); assay: Agonistic efficacy at rat mu opioid receptor by [35S]GTPgammaS binding assay
[2] = molecular target: T1, Delta-type opioid receptor (Homo sapiens, UniProt P41143); assay: Agonistic efficacy at human delta opioid receptor by [35S]GTP-gammaS binding assay; assay type: functional
Summary of the method: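 Cells expressing human DOR (delta) or rat MOR (mu) incubated with increasing test-compound concentrations and 0.1 nM [35S]GTP-gamma-S in assay buffer, duplicates, 90 min at 30 °C. Stopped by vacuum filtration through GF/B filters pretreated with assay buffer, then four washes with ice-cold 15 mM Tris/120 mM NaCl pH 7.4. Bound radioactivity counted by liquid scintillation after overnight extraction; Emax read as agonist-stimulated binding.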

Mu-type opioid receptor [3] = molecular target: Mu-type opioid receptor (Homo sapiens, UniProt P35372); assay: Displacement of [3H]DAMGO from mu opioid receptor
Summary of the method: (§1)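 Competition binding on membranes from transfected cells stably expressing the mu or delta opioid receptor. Radioligands were [3H]DAMGO for mu and [3H]DPDPE for delta.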

[4] = molecular target: T1, Delta-type opioid receptor; assay: Displacement of [3H]DPDPE from delta opioid receptor; summary of the method: as §1
[5] = molecular target: Delta-type opioid receptor (Mus musculus, UniProt P32300); assay: Activity at delta opioid receptor in mouse vas deferens; assay type: functional, tissue-based
Summary of the method: (§2)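 Isolated tissue bioassays, mouse vas deferens for delta and guinea pig ileum LMMP for mu. Data fitted to the Hill equation by computerized non-linear least squares, giving IC50, relative potency and their standard errors. IC50 is the mean of at least four experiments.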

Mu-type opioid receptor [6] = molecular target: Mu-type opioid receptor (Cavia porcellus, UniProt P97266); assay: Activity at mu opioid receptor in longitudinal muscle myenteric plexus from guinea pig ileum; assay type: functional, tissue-based; summary of the method: as §2
Sequence of Mu-type opioid receptor (Cavia porcellus, UniProt P97266) (P97266 whole entry): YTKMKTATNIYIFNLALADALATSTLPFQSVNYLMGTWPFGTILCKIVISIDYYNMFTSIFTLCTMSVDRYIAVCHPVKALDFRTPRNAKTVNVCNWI

T1 sequence (P41143 whole entry): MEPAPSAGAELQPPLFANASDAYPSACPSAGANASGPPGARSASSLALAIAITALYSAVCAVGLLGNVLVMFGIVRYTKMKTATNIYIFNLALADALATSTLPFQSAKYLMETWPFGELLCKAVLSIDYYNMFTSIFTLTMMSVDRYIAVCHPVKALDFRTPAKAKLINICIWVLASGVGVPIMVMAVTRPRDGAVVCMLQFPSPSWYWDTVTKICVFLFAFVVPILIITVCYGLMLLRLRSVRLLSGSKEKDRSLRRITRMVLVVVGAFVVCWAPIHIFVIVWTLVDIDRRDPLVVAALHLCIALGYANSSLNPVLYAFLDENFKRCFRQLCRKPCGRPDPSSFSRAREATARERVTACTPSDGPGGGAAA
Sequence of Mu-type opioid receptor (Rattus norvegicus, UniProt P33535) (P33535 whole entry): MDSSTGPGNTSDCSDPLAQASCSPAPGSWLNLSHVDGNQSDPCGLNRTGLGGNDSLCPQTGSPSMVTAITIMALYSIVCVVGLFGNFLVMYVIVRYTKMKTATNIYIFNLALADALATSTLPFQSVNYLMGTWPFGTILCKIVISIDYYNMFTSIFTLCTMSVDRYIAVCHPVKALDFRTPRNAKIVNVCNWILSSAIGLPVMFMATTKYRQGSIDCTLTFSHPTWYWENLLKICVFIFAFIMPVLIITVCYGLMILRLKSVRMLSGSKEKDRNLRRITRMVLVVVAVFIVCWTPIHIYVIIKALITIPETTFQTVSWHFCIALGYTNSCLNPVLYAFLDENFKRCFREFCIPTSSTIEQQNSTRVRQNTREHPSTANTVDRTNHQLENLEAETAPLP
Sequence of Delta-type opioid receptor (Mus musculus, UniProt P32300) (P32300 whole entry): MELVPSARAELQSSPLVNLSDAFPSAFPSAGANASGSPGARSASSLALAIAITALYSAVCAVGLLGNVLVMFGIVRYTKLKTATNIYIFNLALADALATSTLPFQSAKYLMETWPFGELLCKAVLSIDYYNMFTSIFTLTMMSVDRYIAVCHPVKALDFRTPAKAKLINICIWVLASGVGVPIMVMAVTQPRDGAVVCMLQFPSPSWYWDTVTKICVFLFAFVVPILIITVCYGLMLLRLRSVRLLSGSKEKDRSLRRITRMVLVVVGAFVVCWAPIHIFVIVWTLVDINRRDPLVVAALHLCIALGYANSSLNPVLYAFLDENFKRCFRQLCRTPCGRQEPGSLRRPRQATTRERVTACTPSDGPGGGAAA
Sequence of Mu-type opioid receptor (Homo sapiens, UniProt P35372) (P35372 whole entry): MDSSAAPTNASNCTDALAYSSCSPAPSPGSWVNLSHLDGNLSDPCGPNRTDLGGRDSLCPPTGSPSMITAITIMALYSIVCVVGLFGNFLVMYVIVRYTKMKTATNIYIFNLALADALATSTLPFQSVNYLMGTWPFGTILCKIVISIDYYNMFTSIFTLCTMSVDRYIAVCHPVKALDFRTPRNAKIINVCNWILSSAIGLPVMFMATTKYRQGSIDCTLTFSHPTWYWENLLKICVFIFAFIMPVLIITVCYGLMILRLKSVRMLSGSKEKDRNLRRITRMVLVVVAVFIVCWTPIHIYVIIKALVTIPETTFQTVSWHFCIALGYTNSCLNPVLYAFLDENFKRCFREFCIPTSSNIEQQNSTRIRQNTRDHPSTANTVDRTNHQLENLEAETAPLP

SMILES	pIC50 (Mu-type opioid receptor [1])	Emax [2] [%]	pIC50 [2]	pIC50 (Mu-type opioid receptor [3])	pIC50 [4]	pIC50 [5]	pIC50 (Mu-type opioid receptor [6])
N[C@@H](Cc1ccc(O)cc1)C(=O)N[C@H]1CSSC[C@H](NC(=O)[C@@H](N)Cc2ccc(O)cc2)C(=O)NCC(=O)N[C@@H](Cc2ccccc2)C(=O)NNC(=O)[C@H](Cc2ccccc2)NC(=O)CNC1=O (I: H-YCGF / II: H-YCGF; disulfide I:2-II:2; linker I:C-II:C via NHNH)	6.92	58	6.59	6.89	7.28	6.24	6.38
C[C@@H](NC(=O)[C@@H](N)Cc1ccc(O)cc1)C(=O)NCC(=O)N[C@@H](Cc1ccccc1)C(=O)NNC(=O)[C@H](Cc1ccccc1)NC(=O)CNC(=O)[C@@H](C)NC(=O)[C@@H](N)Cc1ccc(O)cc1 [BIPHALIN]	8.22	27					
N[C@@H](Cc1ccc(O)cc1)C(=O)N[C@@H]1CSSC[C@@H](NC(=O)[C@@H](N)Cc2ccc(O)cc2)C(=O)NCC(=O)N[C@@H](Cc2ccccc2)C(=O)NNC(=O)[C@H](Cc2ccccc2)NC(=O)CNC1=O (I: H-Y[dC]GF / II: H-Y[dC]GF; disulfide I:2-II:2; linker I:C-II:C via NHNH)	9.70	100	9.06	9.22	9.06	8.00	7.60
